Screens (PubChem BioAssay)
Sampled rows, rich in hits. Any-hit rate of the full collection: about 3.7%.
KCNQ1 act – potentiators or activators of KCNQ1 channel, primary screen, cell-based, thallium flux, high-throughput; Potassium voltage-gated channel subfamily KQT member 1 (Homo sapiens), P51787; CHO-K1 KCNQ1, thallium flux FluxOR fluorescence; active compounds read high; B-score at 10 µM; actives 0.35% (n = 310,000);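 active means fluorescence ratio B-score, a plate-corrected score, at least three library SD, with initial intensity B-score within 5 SD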
Target sequence (P51787 whole entry, looked up): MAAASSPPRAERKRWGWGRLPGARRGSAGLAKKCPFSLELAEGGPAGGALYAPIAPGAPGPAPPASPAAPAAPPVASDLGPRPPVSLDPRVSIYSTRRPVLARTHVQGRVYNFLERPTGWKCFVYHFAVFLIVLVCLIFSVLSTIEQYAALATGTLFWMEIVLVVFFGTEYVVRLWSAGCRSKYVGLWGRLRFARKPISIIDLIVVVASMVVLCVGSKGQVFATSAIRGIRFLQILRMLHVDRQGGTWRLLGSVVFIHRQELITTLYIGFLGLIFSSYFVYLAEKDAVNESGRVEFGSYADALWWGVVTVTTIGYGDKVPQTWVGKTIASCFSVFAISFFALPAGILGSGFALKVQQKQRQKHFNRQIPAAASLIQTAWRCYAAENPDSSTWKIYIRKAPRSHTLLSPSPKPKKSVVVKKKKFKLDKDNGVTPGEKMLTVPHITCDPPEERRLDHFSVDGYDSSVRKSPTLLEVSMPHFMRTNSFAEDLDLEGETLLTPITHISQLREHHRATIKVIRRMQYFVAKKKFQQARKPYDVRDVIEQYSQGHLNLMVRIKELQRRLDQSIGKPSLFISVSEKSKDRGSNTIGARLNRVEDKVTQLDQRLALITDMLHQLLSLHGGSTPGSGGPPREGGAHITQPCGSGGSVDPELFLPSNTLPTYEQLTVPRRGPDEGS
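Medium – assay buffer, equal DMSO in all wells · Material – CHO-K1 cell line with stable KCNQ1 potassium channel expression · Signal – kinetic FluxOR thallium fluorescence, 10-s 1-Hz baseline, 110-s post-stimulus read · Compound – single concentration per compound, DMSO matched to controls · Schedule – 37 °C overnight plating, 90-min dark dye load, 20-min compound pretreatment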
KCNK3 inh – human KCNK3 channel inhibitors, primary screen, CHO cells, FluxOR thallium flux, B-score; AID 602410, 2012; FluxOR fluorescence; active compounds read low; actives 0.84% (n = 340,000); B-score at 10 µM;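 active means B-score under library mean minus 4 SD, starting fluorescence ratio at most library mean plus 5 SD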;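 further: more negative B-score means stronger inhibition of thallium flux through KCNK3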
KCNK9 block – KCNK9 potassium channel inhibitors, primary screen, HEK293 cells, thallium flux | FluxOR thallium flux fluorescence; active compounds read low | B-score at 10 µM | actives 1.2% (n = 310,000) | AID 488922, 2010;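 active means ratio B-score over 3 SD below the library mean, with starting fluorescence within 5 SD of its mean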;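 further: negative B-score means less thallium flux so channel inhibition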
Kir21 block – inhibitors of mouse Kir2.1 inward-rectifier potassium channel; Inward rectifier potassium channel 2 (Mus musculus), P35561; HEK293-Kir2.1, FluxOR thallium flux fluorescence; active compounds read low; B-score at 10 µM; actives 0.85% (n = 310,000);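 active means fluorescence ratio B-score at or below minus 3 SD of library scores, with starting-brightness B-score within 2 SD, cut at about -4.2 in these data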;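 further: channel flux triggered by added potassium and thallium sulfate stimulus; B-score of peak minus minimum fluorescence over baseline after thallium stimulus; more negative B-score means stronger Kir2.1 block with less thallium influx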
hERG protect – hERG rescue from dofetilide block, primary screen, cell-based, CHO-hERG, FluxOR thallium flux, dofetilide IC70; Voltage-gated inwardly rectifying potassium channel KCNH2 (Homo sapiens), Q12809; dofetilide IC70 present; actives 0.51% (n = 310,000); activation (rescue from dofetilide block), less the hit threshold, % at 10 µM;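 active means activation above the mean of controls blocked by dofetilide plus 5 SD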;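 further: thallium influx through hERG after potassium depolarization seen as dye fluorescence rise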
KCNQ1 block – inhibitors of human KCNQ1 channel, primary screen, cell-based, thallium flux, high-throughput | AID 2642, 2010 | CHO-K1 KCNQ1, FluxOR thallium flux fluorescence; active compounds read high | actives 1.3% (n = 310,000) | B-score at 10 µM;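 active means compounds whose thallium flux B-score, printed positive for inhibition, exceeds three library SD while starting fluorescence stays within three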;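 further: channel opened by potassium depolarization with thallium stimulus after 20 min compound exposure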
KCNK9 inh conf – KCNK9 potassium channel inhibitors, confirmation, HEK293 cells, thallium flux, duplicate | shares compounds with KCNK9 block | AID 492992, 2010 | FluxOR thallium flux fluorescence | inhibition, % at 10 µM | actives 43% (n = 4,900);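 active means thallium signal inhibited by more than 5 SD of the compound-free buffer control wells, on both duplicate plates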
Kir21 sel – mouse Kir2.1 channel inhibition, confirmation, selectivity assay for KCNK9 modulator project, cell-based, HEK293, thallium flux; shares compounds with KCNK9 block; Kir2.1 cells, FluxOR thallium flux fluorescence; inhibition, % at 10 µM; actives 4% (n = 4,900); AID 492993, 2010;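 active means thallium signal drop more than 5 SD beyond the mean of the no-compound control wells, seen in both duplicate plates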;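 further: signal is fluorescence rise after thallium addition divided by baseline fluorescence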
HEK293 Tl ctr – thallium flux in non-induced HEK293 cells, confirmation, counter-screen for KCNK9 inhibitor project, cell-based, second counter screen, non-induced KCNK9-HEK293 | shares compounds with KCNK9 block | FluxOR thallium flux | inhibition, % at 10 µM | actives 40% (n = 4,900) | AID 492997, 2010;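 active means thallium signal drop beyond 5 SD of the untreated control mean, on both duplicate plates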
Hits are given with their value.

Screening Cc1c(C)c2ccc(OC(C)C(=O)NCCc3c[nH]c4ccccc34)cc2oc1=O (stereo unspecified) returned KCNQ1 act inactive, KCNK3 inh inactive, KCNK9 block inactive, Kir21 block inactive, hERG protect inactive and KCNQ1 block inactive.
Screening CCOCCCNC(=S)N1CCCN(c2nc3cc(C)c(C)cc3cc2C#N)CC1 returned KCNQ1 act inactive, KCNK3 inh inactive, KCNK9 block inactive, Kir21 block inactive, hERG protect inactive, KCNQ1 block inactive, KCNK9 inh conf inactive, Kir21 sel inactive and HEK293 Tl ctr inactive.
Screening COc1cccc(-c2nnc(SCC(=O)Nc3ccc4c(c3)OCCO4)n2Cc2ccco2)c1 returned KCNQ1 act inactive, KCNK3 inh inactive, KCNK9 block -16, Kir21 block inactive, hERG protect inactive, KCNQ1 block inactive, KCNK9 inh conf 64%, Kir21 sel inactive and HEK293 Tl ctr 37%.
Screening COc1cc(CNCCc2ccccc2F)ccc1OCc1ccc(Cl)nc1 returned KCNQ1 act inactive, KCNK3 inh inactive, KCNK9 block inactive, Kir21 block inactive, hERG protect inactive and KCNQ1 block inactive.
CC(NC(=O)c1cc2ccccc2oc1=O)c1ccccc1 (stereo unspecified) was read as KCNQ1 act inactive, KCNK3 inh inactive, KCNK9 block inactive, Kir21 block inactive, hERG protect inactive and KCNQ1 block inactive.
`O=C(Cn1cc(C(F)(F)F)cc(Cl)c1=O)NC1CCS(=O)(=O)C1` (stereo unspecified) gave KCNK3 inh inactive.
Screening CC(C)NC(=O)c1c(CSc2ccc(Cl)cc2)noc1C(=O)NCc1ccccc1 returned KCNQ1 act inactive, KCNK3 inh inactive, KCNK9 block inactive, Kir21 block inactive, hERG protect inactive, KCNQ1 block inactive, KCNK9 inh conf inactive, Kir21 sel inactive and HEK293 Tl ctr inactive.
For Cc1cccc(C(=O)Nc2ccccc2C(=O)OCC(=O)Nc2ccc(C#N)cc2)c1 the results were KCNQ1 act inactive, KCNK3 inh inactive, KCNK9 block -9.3, Kir21 block inactive, hERG protect inactive, KCNQ1 block inactive, KCNK9 inh conf 32%, Kir21 sel inactive and HEK293 Tl ctr 28%.
Screening O=C(COC(=O)c1cc[n+]([O-])cc1)Nc1cc([N+](=O)[O-])ccc1Cl returned KCNQ1 act inactive, KCNK3 inh inactive, KCNK9 block inactive, Kir21 block inactive, hERG protect inactive and KCNQ1 block inactive.
Screening NC(=S)Nc1ccc(Cl)c(Cl)c1 returned KCNQ1 act inactive, KCNK3 inh inactive, KCNK9 block inactive, Kir21 block inactive, hERG protect inactive and KCNQ1 block inactive.
For O=C(C1=C[C@H](c2ccc(Br)cc2)C[C@H](OCCCCO)O1)N1CCN(Cc2ccccc2)CC1 the results were KCNQ1 act inactive, KCNK3 inh inactive, KCNK9 block inactive, Kir21 block inactive, hERG protect inactive, KCNQ1 block inactive, KCNK9 inh conf inactive, Kir21 sel inactive and HEK293 Tl ctr inactive.
Screening COc1ccc(-c2csc3ncnc(N4CCN(Cc5ccccc5)CC4)c23)cc1 returned KCNQ1 act inactive, KCNK3 inh inactive, KCNK9 block inactive, Kir21 block inactive, hERG protect inactive and KCNQ1 block inactive.
For COc1ccc(-c2cc(=O)oc3c(O)c(O)ccc23)cc1 the results were KCNQ1 act inactive, KCNK3 inh inactive, KCNK9 block inactive, Kir21 block inactive, hERG protect inactive and KCNQ1 block inactive.
Screening CC(C)(C)OC(=O)N1CCC(C(=O)Nc2cccc(C(=O)NCc3ccccc3)c2)CC1 returned KCNK3 inh inactive.
Screening Cc1cc(N2CCC(C(=O)NC3CC3)CC2)nc(-c2ccccc2)n1 returned KCNQ1 act inactive, KCNK3 inh inactive, KCNK9 block inactive, Kir21 block inactive, hERG protect inactive and KCNQ1 block inactive.
For COC(=O)c1ccccc1Sc1c(/C=N/OC(=O)c2ccccc2)c(C(F)(F)F)nn1C the results were KCNQ1 act inactive, KCNK3 inh inactive, KCNK9 block inactive, Kir21 block inactive, hERG protect inactive and KCNQ1 block inactive.
CCOC(=O)C(C)Sc1snnc1C (stereo unspecified) was read as KCNQ1 act inactive, KCNK3 inh inactive, KCNK9 block inactive, Kir21 block inactive, hERG protect inactive and KCNQ1 block inactive.
For CSc1ccc(C(=O)C2CCCN(C(=O)c3ccc4c(c3)OCO4)C2)cc1 (stereo unspecified) the results were KCNQ1 act inactive, KCNK3 inh inactive, KCNK9 block inactive, Kir21 block inactive, hERG protect inactive, KCNQ1 block inactive, KCNK9 inh conf inactive, Kir21 sel inactive and HEK293 Tl ctr inactive.
Screening COc1cccc(/C=N/Nc2ncnc3scc(-c4ccccc4)c23)c1O returned KCNQ1 act inactive, KCNK3 inh inactive, KCNK9 block inactive, Kir21 block inactive, hERG protect inactive, KCNQ1 block inactive, KCNK9 inh conf inactive, Kir21 sel inactive and HEK293 Tl ctr inactive.
For Cn1c(=O)[nH]c(=O)c2c1nc([N+](=O)[O-])n2Cc1ccccc1 the results were KCNQ1 act inactive, KCNK3 inh inactive, KCNK9 block inactive, Kir21 block inactive, hERG protect inactive and KCNQ1 block inactive.
